From PubChem
A selection: hits, their analogues and other compounds. The true share with any hit is near 1.5%.
Wnt act = activates Wnt/beta-catenin signaling in a reporter cell assay. activator, plate reader. activation, % at 9.35 µM. 300,000 tested, 1.2% active; in the data active = activation above about 30%, passing the limit was not always enough;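 note: 0% = neutral control wells and 100% = positive control wells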
PGC1a acetyl inh = modulators of PGC1a acetylation; U2OS PGC1a acetylation, AlphaScreen anti-acetyl-lysine; with virally co-expressed GCN5 acetyltransferase; inhibition, % at 15.6 µM; 350,000 tested, 0.17% active;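 active = every replicate shows inhibition of at least 40%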;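 note: 0% = neutral control wells and 100% = positive control wells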
MITF TRPM1 HTS = increases MITF-driven TRPM1 promoter luciferase signal | SK-MEL-5 TRPM1-promoter luciferase, 24 h; % of positive control, neutral wells = 0 | activation, % at 12.5 µM | 300,000 tested, 0.75% active | AID 588334;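 active = mean activation of at least 80% with every replicate also reaching 80%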;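 note: 0% = neutral control wells and 100% = parthenolide positive control wells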
Cneo AK release = Cryptococcus neoformans lysis via adenylate kinase release. AID 651654. lysis activity, % at 15 µM. 360,000 tested, 0.2% active. C. neoformans lysis, adenylate kinase release luminescence, 4 h; normalised: neutral wells 0, clomiphene wells 100;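 active = mean lysis activity across replicates of at least 80%, whatever share of replicates individually reach that level; inactive = mean lysis activity below 80%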
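Signal: Adenylate kinase release luminescence | Assay system: Log-phase Cryptococcus neoformans yeast cells | Input: Cells at 5 × 10^6 per mL | Buffer or medium: Fresh YPD growth medium | Compound: Single dose | Schedule: Static 4 h at 37 °C with compound, 1 h detection | Controls: Clomiphene | Read-out: Luminescence rise reflecting yeast cell lysis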
* hit, by the source's call; u = inconclusive; x = not tested or not shown.

SMILES	Wnt act	PGC1a acetyl inh	MITF TRPM1 HTS	Cneo AK release
Cc1ccc(NC(=O)c2cnn(-c3ccccc3)c2C)cc1	22	x	x	-9
O=c1cc(-c2ccsc2)oc2ccc(-c3ccc4cc[nH]c4c3)cc12	23	-10	115*	-2
CC(C)(C)C(=O)/C=C/c1ccc(Oc2ccccc2)cc1	33*	x	79	3
COc1cccc(OC)c1C(=O)Nc1cccc(-c2ccc(N3CCOCC3)nn2)c1	19	x	83*	-10
N#CCC(=O)N/N=C\c1cc(Br)ccc1OC/C=C/c1ccccc1	u	x	93*	-3
Cc1noc(C)c1NC(=O)Nc1ccc2c(c1)CC(=O)N([C@H](C)CO)C[C@H](C)[C@H](CN(C)S(C)(=O)=O)O2	x	-2	x	54
Cc1ccc(OCC(=O)Nc2ccc(F)cc2)c([N+](=O)[O-])n1	12	11	104*	x
COC(=O)C1CCN(C(=O)c2oc3c(Cl)cc(C)cc3c2C)CC1	47*	x	45	-1
CC1CCN(c2ccc(NC(=O)c3cccnc3)cc2)CC1	37*	-10	x	-3
COc1ccc(NC(=O)Nc2ccc3c(c2)CC(=O)N([C@@H](C)CO)C[C@@H](C)[C@H](CN(C)S(=O)(=O)c2ccccc2)O3)cc1	x	-2	x	x
CCC(C)C(=O)Nc1nnc(-c2cccs2)s1 (configuration not stated)	34*	7	x	-1
N/C(=N\OC(=O)c1cccc(Br)c1)c1ccc(Br)cc1	x	4	3	0
CC(=O)Nc1ccc(S(=O)(=O)Nc2nc3ccc(C)cc3s2)cc1	x	x	x	-2
CC(C)(C)C(=O)Nc1ccc(N=Nc2ccccc2)cc1	-8	-3	-19	-3
COc1ccccc1NC(=O)c1ccc(-c2ccccc2[N+](=O)[O-])o1	7	x	94*	x
C[C@@H]1CN([C@@H](C)CO)C(=O)c2cc(Br)cnc2O[C@H]1CN(C)Cc1ccccn1	x	-3	x	0
Cc1c(/C=N/Nc2ccc(C(=O)O)cc2)c2ccccc2n1C	2	1	90*	7
Cc1ccccc1Nc1nc(N)nc(CSc2ccc(F)cc2)n1	17	5	89*	-6
C[C@@H]1CN([C@@H](C)CO)C(=O)c2cc(C#C[C@@H](C)O)cnc2O[C@@H]1CN(C)C(=O)Nc1ccc(C(F)(F)F)cc1	x	13	x	x
O=C(Oc1ccccc1/C=C\C(=O)c1cc2ccccc2o1)c1ccccc1	53*	x	12	x
C[C@H](NC(=O)[C@@H]1[C@@H](CO)[C@@H]2Cn3c(ccc(-c4cccnc4)c3=O)[C@H]1N2C)c1ccccc1	x	x	x	2
COc1ccc(OC)c2nc(-c3ccc4c(c3)OCO4)ccc12	48*	x	46	-2
O=C(CCN1C(=O)c2cccc3cccc(c23)C1=O)N1CCOCC1	26	-4	83*	-1
C[C@@H]1CCCCO[C@H](CN(C)Cc2ccc3c(c2)OCO3)[C@H](C)CN([C@H](C)CO)C(=O)c2cc(NS(=O)(=O)c3ccc(F)cc3)ccc2O1	x	-13	x	9
O=C(NC(=S)Nc1ccccc1N1CCOCC1)c1cccc([N+](=O)[O-])c1	-2	x	-3	258*
SMILES	Wnt act	PGC1a acetyl inh	MITF TRPM1 HTS	Cneo AK release
COc1ccc(-c2c(C)nn3c(NC4CCCC4)cc(C)nc23)cc1OC	1	7	-18	-3
C[C@@H]1CN([C@H](C)CO)C(=O)c2cc(NS(=O)(=O)c3ccc(Cl)cc3)ccc2O[C@H]1CN(C)S(=O)(=O)c1cccs1	x	-15	x	42
C[C@H]1CN([C@@H](C)CO)S(=O)(=O)c2ccc(-c3ccc(F)cc3)cc2O[C@H]1CN(C)C	x	-2	x	5
Cc1ccc(NC(=O)c2noc3c2CCC3)cc1C	33*	-10	47	x
O=[N+]([O-])c1ccccc1N/N=C/c1ccccc1	14	x	x	1
COC1=CC(=O)c2c(ccc3ncnc(N)c23)C1=O	-26	66*	x	x
C#Cc1ccc2c(c1)COc1c3ccccc3nn1-2	27	x	18	-3
Cc1ccc(/C=N/Nc2nc3ccccc3s2)o1	35*	x	21	x
Cc1ccnc(NC(=O)CNC(=O)c2sc3ccccc3c2Cl)c1	12	2	85*	-1
N#C/C(=N\Nc1ccc([N+](=O)[O-])cc1)C(=N)N1CCOCC1	26	x	53	x
O=C(Nc1ccc(F)cc1)c1ccc2nsnc2c1	39*	-12	77	-2
COc1ccc2c(c1OC)C(=O)N(c1cccc(C)c1)C2	x	-3	62	-5
CSCCC(NC(=O)OC(C)(C)C)C(=O)Oc1ccc2c(=O)c(-c3ccc4c(c3)OCCO4)coc2c1 (configuration not stated)	37*	-73	x	-11
C[C@@H]1CN([C@@H](C)CO)C(=O)c2cc(C#CC3(O)CCCC3)cnc2O[C@@H]1CN(C)C(=O)C1CCC1	x	7	x	-1
CC(=O)N1[C@@H]2Cn3c(cccc3=O)[C@H]1[C@@H](C(=O)N[C@@H](C)c1ccccc1)[C@@H]2CO	x	3	x	x
CC(C)(C)C(=O)c1sc(Nc2ccccc2)nc1N	0	-24	122*	-7
Cc1nn(-c2ccccc2)nc1C(=O)NNC(=O)c1cccc2ccccc12	-1	x	-13	2
Cc1noc(C)c1S(=O)(=O)Nc1ccc2c(c1)C(=O)N([C@H](C)CO)C[C@H](C)[C@H](CN(C)CC1CCCCC1)OCCCC[C@H](C)O2	x	x	x	-6
Clc1ccc(-c2nc(Cc3ccccc3Cl)no2)cc1	x	-9	68	-1
CCC(=O)Nc1ccc2c(c1)OC[C@@H](C)N(CC1CC1)C[C@@H](C)[C@@H](OC)CN(C)C2=O	x	18	x	-2
CO[C@H](CN(C)C(=O)c1cnccn1)[C@H](C)CN([C@@H](C)CO)S(=O)(=O)c1ccc(Cl)cc1	x	5	x	-2
CCN1CCC2(CC1)Oc1c(OC)cccc1C1CC(c3cccnc3)=NN12 (configuration not stated)	36*	-4	x	0
C#CCNC(=O)c1cccn1-c1ncc(C(F)(F)F)cc1Cl	1	3	6	x
CCCCCc1ccc(-c2ccc(OC)cc2)nc1	20	x	97*	-1
O=C(C[C@@H]1CC[C@H]2[C@@H](COC[C@H](O)CN2Cc2cc(F)cc(F)c2)O1)NC1CCCC1	x	-10	x	-1
SMILES	Wnt act	PGC1a acetyl inh	MITF TRPM1 HTS	Cneo AK release
Cc1ccccc1-c1cnc2c(c1)C(=O)N([C@H](C)CO)C[C@H](C)[C@H](CN(C)C(=O)c1ccncc1)O2	x	4	x	-2
O=C([C@@H]1[C@@H](CO)[C@@H]2Cn3c(cccc3=O)[C@H]1N2C(=O)CC1CC1)N1CCc2ccccc2C1	x	2	x	x
Cc1ccc(C)c(OCc2nc(-c3cccnc3)no2)c1	x	-8	35	-1
COc1ccc(C(=O)Nc2cccc(-c3ccc(N4CCOCC4)nn3)c2)cc1	19	-1	90*	-10
O=Cc1ccc(OCc2ccccn2)cc1	12	-4	74	0
CSc1ccccc1OCc1cc(C(=O)N2CCN(c3ncccn3)CC2)no1	1	x	30	-2
Cc1cc(C(=O)Nc2cccc3c2O[C@@H](CN(C)C(=O)Nc2ccc4c(c2)OCO4)[C@@H](C)CN([C@H](C)CO)C3=O)n(C)n1	x	-3	x	-2
O=C(NCCc1ccccc1)c1nccc2ccccc12	29	-13	81*	0
